A short description of data set [1]: AUC (0 to infinity) in rat at 10 mg/kg, iv. In kind it is ADME, organism-based. Set-up: time infinity, dose 10 mg/kg, route intravenous. The settings on record: plasma.
Data set [2] deals with Sodium-dependent serotonin transporter (Rattus norvegicus) (UniProt P31652). In words: Displacement of [3H]paroxetine from SERT in rat cerebral cortex at 100 nM.
Data set [3] in a line: Half life in rat at 10 mg/kg, po. In kind it is ADME, organism-based. Set-up: dose 10 mg/kg, route oral. The settings on record: in vivo.
Data set [4] in a line: Volume of distribution at steady state in rat at 10 mg/kg, iv. In kind it is ADME, organism-based. Set-up: dose 10 mg/kg, route intravenous. As to conditions: in vivo, read-out: Vdss.
Data set [5] deals with Histamine H1 receptor (Homo sapiens) (UniProt P35367). Nature of the data set: Inhibition of histamine H1 receptor at 10 uM.
Data set [6] relates to Mus musculus. In words: Analgesic activity in mouse assessed as reduction of acetic acid-induced writhing at 30 mg/kg.
The nature of data set [7]: Inhibition of alpha1 adrenergic receptor at 10 uM.
The nature of data set [8]: Half life in human liver microsomes. Type of data set: ADME, Microsome. The method in brief: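 Metabolic stability in human or rat liver microsomes. Half-lives measurable up to 60 min.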
For orientation: Liver microsomes are a subcellular fraction often used to study metabolism.

For data set [9], the target named is T1, Muscarinic acetylcholine receptor M1 (Homo sapiens) (UniProt P11229).
T1 sequence (whole entry): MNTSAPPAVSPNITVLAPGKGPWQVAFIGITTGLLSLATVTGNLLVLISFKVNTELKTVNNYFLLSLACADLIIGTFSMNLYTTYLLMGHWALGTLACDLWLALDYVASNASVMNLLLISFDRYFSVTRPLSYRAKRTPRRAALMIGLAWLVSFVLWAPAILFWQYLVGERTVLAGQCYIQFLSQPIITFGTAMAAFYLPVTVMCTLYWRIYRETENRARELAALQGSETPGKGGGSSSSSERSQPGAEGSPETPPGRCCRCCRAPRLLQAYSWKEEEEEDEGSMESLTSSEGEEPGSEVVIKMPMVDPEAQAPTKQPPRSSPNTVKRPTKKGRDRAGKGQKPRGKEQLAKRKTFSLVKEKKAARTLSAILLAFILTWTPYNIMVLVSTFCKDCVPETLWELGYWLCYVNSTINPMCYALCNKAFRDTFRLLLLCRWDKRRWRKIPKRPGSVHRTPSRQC
Nature of the data set: Inhibition of muscarinic M1 receptor at 10 uM.

A short description of data set [10]: Tmax in rat at 10 mg/kg, po. Set-up: dose 10 mg/kg, route oral. In kind it is ADME, organism-based. As to conditions: in vivo.
Data set [11] deals with Mus musculus. In words: Potentiation of […]-induced serotonin syndrome like behavior in mouse at 30 mg/kg, po. In kind it is functional. The method in brief:
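Mice, oral dosing. For serotonin potentiation, 5-hydroxytryptophan (5-HTP, serotonin precursor) is given to induce serotonin syndrome-like head twitch/stereotypy counts. Response is expressed as % potentiation relative to control group (0%). Minimal effective dose is the lowest dose reaching p <0.05. Doses are in mg/kg.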

The target in the next data set is Cytochrome P450 2C19 (Homo sapiens, UniProt P33261). In words: Inhibition of CYP2C19. Type of data set: ADME.
The target in a further data set is Cytochrome P450 3A4 (Homo sapiens, UniProt P08684). In words: Inhibition of CYP3A4. Type of data set: ADME.

This note sets out measurements from ChEMBL document CHEMBL1221386, “Synthesis and pharmacological evaluation of 3-aryl-3-azolylpropan-1-amines as selective triple serotonin/norepinephrine/dopamine reuptake inhibitors” (Bioorg Med Chem Lett, 2010).

pIC50: −log10 of the molar value. Bounds are passed on as bounds.

Histamine H1 receptor (Homo sapiens), sequence (P35367 whole entry): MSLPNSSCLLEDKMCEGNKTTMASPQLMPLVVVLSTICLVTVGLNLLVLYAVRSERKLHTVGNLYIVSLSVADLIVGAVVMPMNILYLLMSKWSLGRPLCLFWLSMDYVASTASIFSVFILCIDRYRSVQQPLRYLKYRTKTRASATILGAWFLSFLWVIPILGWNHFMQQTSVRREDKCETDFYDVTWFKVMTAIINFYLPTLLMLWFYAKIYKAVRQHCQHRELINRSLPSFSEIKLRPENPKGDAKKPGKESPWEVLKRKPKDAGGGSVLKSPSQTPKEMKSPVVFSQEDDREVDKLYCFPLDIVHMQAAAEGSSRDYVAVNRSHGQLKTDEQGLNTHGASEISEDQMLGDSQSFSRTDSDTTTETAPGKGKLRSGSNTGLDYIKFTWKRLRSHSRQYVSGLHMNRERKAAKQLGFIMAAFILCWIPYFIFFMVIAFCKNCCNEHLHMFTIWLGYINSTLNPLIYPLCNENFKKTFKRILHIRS
Sodium-dependent serotonin transporter (Rattus norvegicus), sequence (P31652 whole entry): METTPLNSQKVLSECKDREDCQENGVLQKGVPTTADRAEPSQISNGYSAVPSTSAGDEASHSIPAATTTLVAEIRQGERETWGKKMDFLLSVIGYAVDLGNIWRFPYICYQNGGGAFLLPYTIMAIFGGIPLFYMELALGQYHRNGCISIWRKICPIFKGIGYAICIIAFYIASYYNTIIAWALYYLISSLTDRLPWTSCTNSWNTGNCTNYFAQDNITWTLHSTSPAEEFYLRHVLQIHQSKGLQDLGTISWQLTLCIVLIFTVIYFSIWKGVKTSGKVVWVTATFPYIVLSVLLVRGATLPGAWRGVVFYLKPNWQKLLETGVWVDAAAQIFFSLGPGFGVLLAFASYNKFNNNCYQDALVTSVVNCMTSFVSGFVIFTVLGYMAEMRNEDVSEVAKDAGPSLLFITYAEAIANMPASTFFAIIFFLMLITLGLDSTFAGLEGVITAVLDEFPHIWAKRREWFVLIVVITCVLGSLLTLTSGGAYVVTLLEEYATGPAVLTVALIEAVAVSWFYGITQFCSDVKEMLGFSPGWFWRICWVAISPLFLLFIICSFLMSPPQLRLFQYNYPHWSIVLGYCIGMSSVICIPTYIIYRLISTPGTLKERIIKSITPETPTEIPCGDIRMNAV
Cytochrome P450 3A4, sequence (P08684 whole entry): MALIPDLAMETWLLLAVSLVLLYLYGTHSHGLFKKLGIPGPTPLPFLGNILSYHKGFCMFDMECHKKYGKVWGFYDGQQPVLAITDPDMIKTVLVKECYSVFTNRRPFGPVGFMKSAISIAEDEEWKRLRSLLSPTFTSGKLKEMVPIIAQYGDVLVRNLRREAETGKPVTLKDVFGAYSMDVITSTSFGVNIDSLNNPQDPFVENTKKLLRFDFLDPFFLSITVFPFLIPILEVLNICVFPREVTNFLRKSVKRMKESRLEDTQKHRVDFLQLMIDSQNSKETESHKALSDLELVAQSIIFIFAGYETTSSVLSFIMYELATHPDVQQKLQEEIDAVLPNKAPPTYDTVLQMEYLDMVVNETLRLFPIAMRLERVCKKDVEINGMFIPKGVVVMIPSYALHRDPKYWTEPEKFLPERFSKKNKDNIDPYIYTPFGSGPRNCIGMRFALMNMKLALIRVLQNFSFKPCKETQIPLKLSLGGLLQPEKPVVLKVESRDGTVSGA
Cytochrome P450 2C19, sequence (P33261 whole entry): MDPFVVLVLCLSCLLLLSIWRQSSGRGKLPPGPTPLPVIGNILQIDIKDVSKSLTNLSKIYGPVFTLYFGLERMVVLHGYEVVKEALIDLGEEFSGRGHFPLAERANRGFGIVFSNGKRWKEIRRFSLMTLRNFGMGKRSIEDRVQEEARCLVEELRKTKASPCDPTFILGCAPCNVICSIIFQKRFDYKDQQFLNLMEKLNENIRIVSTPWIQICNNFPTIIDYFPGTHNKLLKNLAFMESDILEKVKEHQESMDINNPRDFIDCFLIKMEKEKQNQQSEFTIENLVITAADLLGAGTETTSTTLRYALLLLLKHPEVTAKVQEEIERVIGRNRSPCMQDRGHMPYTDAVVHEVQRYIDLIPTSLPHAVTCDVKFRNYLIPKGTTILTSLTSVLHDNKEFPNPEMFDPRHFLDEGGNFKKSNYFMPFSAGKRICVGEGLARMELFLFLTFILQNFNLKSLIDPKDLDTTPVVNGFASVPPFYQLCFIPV

For orientation: AUC(0-inf) means the area under the concentration-time curve extrapolated to infinity. Usually inhibition stands for the change of the read-out against control, counted positive when it falls. Low values mean little suppression, high ones strong suppression. What is called half-life is the time needed for the level to fall by half in the phase considered. Lower therefore signals rapid decline. A word on the inhibition in vivo: it is the relative decrease from the control value, in per cent. In general, Tmax refers to the time at which the peak concentration occurs. Usually pIC50 stands for −log10 of the IC50, conventionally taken in molar units. Higher therefore signals a low IC50. In data set [1], `CNCC[C@@H](c1ccc(Cl)c(Cl)c1)n1nnc(C)n1` showed an AUC(0-inf) of 4150 ng·h/mL. For the same compound, the inhibition was 61.2% in [2], under 20% in [5], under 20% in [7] and under 20% in [9]. Also, the half-life is 329 min in data set [3] and over 60 min in data set [8]. The Vd in data set [4] was 6.8 L/kg. Besides, the inhibition in vivo at 30 mg/kg in the data set on Mus musculus [6] was determined as 94.4%. In addition, the Tmax in data set [10] worked out at 45 min. Moreover, the Activity with Mus musculus [11] is recorded as 158%. Besides, the negative-log IC50 (pIC50) at Cytochrome P450 2C19 and at Cytochrome P450 3A4 was under 5.00 in each case.
